One data set deals with Salmonella typhimurium. Kind of data set: Genotoxicity in Salmonella typhimurium TA98 by Ames test. In kind it is toxicity, organism-based. As to conditions: salmonella enterica subsp. enterica serovar typhimurium.
In data set [1] the target is Vascular endothelial growth factor receptor 2 (Homo sapiens, UniProt P35968). Kind of data set: Inhibition of human KDR using cisbio TK biotin-peptide as substrate preincubated for 30 mins followed by substrate addition measured after 30 mins by HTRF assay.
Sequence of Vascular endothelial growth factor receptor 2 (P35968 whole entry): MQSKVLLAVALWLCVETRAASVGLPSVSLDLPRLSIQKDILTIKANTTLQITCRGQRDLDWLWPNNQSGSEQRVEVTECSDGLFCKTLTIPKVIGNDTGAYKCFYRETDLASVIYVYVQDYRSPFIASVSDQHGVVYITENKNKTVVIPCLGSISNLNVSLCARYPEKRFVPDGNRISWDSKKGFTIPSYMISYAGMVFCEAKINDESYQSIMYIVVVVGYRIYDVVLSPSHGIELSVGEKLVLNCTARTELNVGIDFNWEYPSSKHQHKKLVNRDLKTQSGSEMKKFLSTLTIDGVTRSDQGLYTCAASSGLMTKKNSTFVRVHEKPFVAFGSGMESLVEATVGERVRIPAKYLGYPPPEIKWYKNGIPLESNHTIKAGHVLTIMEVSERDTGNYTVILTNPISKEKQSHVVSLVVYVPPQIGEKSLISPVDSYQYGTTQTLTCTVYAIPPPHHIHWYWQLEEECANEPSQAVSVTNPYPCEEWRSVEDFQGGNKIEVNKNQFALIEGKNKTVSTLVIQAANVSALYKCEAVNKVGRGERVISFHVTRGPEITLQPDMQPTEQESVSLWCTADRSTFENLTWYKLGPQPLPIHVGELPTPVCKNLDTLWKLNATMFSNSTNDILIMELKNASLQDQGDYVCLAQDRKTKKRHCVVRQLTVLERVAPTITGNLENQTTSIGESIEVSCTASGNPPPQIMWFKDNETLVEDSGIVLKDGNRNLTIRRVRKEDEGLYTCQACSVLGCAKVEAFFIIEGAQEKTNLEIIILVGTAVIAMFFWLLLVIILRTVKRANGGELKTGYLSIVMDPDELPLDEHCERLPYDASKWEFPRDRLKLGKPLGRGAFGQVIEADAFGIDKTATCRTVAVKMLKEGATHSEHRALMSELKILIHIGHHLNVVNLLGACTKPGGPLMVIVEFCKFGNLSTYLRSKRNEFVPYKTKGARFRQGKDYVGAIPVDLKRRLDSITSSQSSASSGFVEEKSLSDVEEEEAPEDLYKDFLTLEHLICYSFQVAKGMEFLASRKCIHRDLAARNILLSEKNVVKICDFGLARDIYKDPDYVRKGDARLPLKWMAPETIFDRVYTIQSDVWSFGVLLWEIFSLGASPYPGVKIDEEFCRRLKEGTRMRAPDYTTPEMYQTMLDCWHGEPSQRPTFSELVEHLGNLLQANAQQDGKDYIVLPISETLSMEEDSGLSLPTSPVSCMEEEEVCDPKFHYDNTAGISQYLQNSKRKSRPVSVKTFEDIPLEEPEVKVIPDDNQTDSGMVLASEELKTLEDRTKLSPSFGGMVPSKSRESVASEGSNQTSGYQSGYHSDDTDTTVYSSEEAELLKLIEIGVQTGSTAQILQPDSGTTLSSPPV
In data set [2] the target is Proto-oncogene tyrosine-protein kinase receptor Ret (Rattus norvegicus, UniProt G3V9H8). Kind of data set: Binding affinity to RET in Sprague-Dawley rat colon tissue cell lysate using sepharose beads incubated for 45 mins by LC-MS/MS based chemoproteomics assay. The method in brief: (§1)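 Colon tissue was isolated from rats and analysed by kinobead chemoproteomics. Compound competed with the beads for kinase binding. Apparent affinity is reported as pKdapp and converted to Kd.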
Sequence of Proto-oncogene tyrosine-protein kinase receptor Ret (G3V9H8 whole entry): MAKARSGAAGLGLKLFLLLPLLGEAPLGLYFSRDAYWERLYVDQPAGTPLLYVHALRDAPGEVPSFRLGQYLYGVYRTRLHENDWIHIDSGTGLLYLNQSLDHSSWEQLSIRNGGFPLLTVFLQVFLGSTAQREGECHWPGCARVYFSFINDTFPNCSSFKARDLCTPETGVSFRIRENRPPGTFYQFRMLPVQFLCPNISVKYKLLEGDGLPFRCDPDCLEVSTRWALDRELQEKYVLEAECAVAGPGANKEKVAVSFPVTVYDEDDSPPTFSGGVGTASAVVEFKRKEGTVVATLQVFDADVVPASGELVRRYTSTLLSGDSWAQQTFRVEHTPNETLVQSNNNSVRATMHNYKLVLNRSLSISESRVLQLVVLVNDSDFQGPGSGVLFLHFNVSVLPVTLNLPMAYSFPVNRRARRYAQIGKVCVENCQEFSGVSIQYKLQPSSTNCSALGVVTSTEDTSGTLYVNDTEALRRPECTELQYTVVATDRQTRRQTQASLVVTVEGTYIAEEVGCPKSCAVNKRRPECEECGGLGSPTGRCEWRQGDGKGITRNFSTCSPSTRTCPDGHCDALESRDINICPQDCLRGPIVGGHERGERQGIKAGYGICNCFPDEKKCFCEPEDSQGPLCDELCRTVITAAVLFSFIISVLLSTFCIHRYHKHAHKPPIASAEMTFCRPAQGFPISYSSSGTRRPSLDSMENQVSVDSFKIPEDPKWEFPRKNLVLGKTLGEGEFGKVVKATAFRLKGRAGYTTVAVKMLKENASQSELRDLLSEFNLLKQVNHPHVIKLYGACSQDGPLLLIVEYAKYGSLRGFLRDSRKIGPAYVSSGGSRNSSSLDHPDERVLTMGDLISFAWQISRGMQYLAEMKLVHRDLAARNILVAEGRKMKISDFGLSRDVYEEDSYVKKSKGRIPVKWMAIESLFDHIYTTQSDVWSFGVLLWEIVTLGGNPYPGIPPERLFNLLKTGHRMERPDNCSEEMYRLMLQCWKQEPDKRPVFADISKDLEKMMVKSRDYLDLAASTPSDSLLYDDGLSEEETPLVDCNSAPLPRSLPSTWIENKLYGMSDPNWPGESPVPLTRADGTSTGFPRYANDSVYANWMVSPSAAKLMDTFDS

Data set [3] concerns the target T1, Epithelial discoidin domain-containing receptor 1 (Rattus norvegicus, UniProt Q63474).
T1 sequence (Q63474 whole entry): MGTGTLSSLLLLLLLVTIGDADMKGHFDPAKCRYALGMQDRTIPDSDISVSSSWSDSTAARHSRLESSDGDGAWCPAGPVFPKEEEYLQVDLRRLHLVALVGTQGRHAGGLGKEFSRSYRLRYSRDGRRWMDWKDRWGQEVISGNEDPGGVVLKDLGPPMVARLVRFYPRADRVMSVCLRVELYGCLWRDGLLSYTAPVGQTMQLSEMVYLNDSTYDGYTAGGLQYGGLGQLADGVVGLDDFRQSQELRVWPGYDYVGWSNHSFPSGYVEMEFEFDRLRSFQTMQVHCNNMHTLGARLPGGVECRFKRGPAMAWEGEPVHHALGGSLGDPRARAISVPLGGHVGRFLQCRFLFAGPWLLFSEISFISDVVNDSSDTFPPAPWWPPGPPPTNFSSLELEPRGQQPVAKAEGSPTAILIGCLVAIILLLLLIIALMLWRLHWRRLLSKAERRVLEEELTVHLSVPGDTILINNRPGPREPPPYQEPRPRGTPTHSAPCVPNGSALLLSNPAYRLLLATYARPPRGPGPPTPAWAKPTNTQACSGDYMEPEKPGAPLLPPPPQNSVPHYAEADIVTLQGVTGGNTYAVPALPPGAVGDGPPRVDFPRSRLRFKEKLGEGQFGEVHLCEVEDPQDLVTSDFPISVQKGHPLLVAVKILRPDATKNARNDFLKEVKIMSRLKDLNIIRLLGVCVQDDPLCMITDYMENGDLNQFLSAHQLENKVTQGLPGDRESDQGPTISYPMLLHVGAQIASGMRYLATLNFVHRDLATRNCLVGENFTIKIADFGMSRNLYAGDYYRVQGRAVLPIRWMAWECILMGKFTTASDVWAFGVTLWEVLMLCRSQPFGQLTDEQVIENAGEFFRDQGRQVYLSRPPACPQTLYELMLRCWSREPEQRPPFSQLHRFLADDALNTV
Kind of data set: Binding affinity to DDR1 in Sprague-Dawley rat colon tissue cell lysate using sepharose beads incubated for 45 mins by LC-MS/MS based chemoproteomics assay. In short, it runs like this: as §1

A short description of data set [4]: Binding affinity to DDR2 in Sprague-Dawley rat colon tissue cell lysate using sepharose beads incubated for 45 mins by LC-MS/MS based chemoproteomics assay. In short, it runs like this: as §1
A short description of data set [5]: Solubility of the compound by CLND method. In kind it is physicochemical. The method in brief: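 Kinetic solubility was measured by chemiluminescent nitrogen detection.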
The nature of data set [6]: Solubility of the compound in FaSSIF after 4 hrs. The class given is physicochemical. In short, it runs like this: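 Solubility was measured in fasted state simulated intestinal fluid after 4 h.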
Data set [7] is described as follows: AUC in Sprague-Dawley rat at 0.06 mg/kg, iv administered via bolus. The class given is ADME, organism-based. The note with it: in vivo. In short, it runs like this: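 Male Sprague–Dawley rats received a single IV bolus. Compound was formulated as a clear solution at 0.04 mg/mL in DMSO/6% HP-beta-CD (5:95), pH 7. AUC was derived from the plasma concentration–time curve.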

Data set [8] is described as follows: Cmax in colon contents of Sprague-Dawley rat at 10 mg/kg, po bid administered 7 doses over 3.5 days. More on the design: dose 10 mg/kg, route oral. In kind it is ADME, organism-based, Colon content. In short, it runs like this:
(§2)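 Satellite rats from the colonic hypersensitivity dosing regimen received 10 mg/kg orally twice daily, seven doses over 3.5 days. Concentrations were measured in colon contents, duodenum, jejunum, ileum, colon tissue homogenate and plasma. Cmax (ng/mL) and Tmax (h) were taken from the full time–concentration profiles.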

A short description of data set [9]: Cmax in duodenum of Sprague-Dawley rat at 10 mg/kg, po bid administered 7 doses over 3.5 days. In kind it is ADME, organism-based. More on the design: dose 10 mg/kg, route oral. The method in brief: as §2
Data set [10] can be described thus: Cmax in jejunum of Sprague-Dawley rat at 10 mg/kg, po bid administered 7 doses over 3.5 days. In kind it is ADME, organism-based. Also on record: dose 10 mg/kg, route oral. In short, it runs like this:
as §2

A short description of data set [11]: Cmax in ileum of Sprague-Dawley rat at 10 mg/kg, po bid administered 7 doses over 3.5 days. In kind it is ADME, organism-based. Also on record: dose 10 mg/kg, route oral. The method in brief:
as §2

Data set [12] is described as follows: Cmax in colon of Sprague-Dawley rat at 10 mg/kg, po bid administered 7 doses over 3.5 days. Also on record: dose 10 mg/kg, route oral. The class given is ADME, organism-based. In short, it runs like this:
as §2

The nature of data set [13]: Cmax in plasma of Sprague-Dawley rat at 10 mg/kg, po bid administered 7 doses over 3.5 days. More on the design: dose 10 mg/kg, route oral. The class given is ADME, organism-based. In short, it runs like this: as §2
A short description of data set [14]: Tmax in colon contents of Sprague-Dawley rat at 10 mg/kg, po bid administered 7 doses over 3.5 days. In kind it is ADME, organism-based, Colon content. The method in brief:
as §2

A short description of data set [15]: Tmax in duodenum of Sprague-Dawley rat at 10 mg/kg, po bid administered 7 doses over 3.5 days. In kind it is ADME, organism-based. In short, it runs like this: as §2
Data set [16] is described as follows: Tmax in jejunum of Sprague-Dawley rat at 10 mg/kg, po bid administered 7 doses over 3.5 days. In kind it is ADME, organism-based. In short, it runs like this: as §2
Data set [17] is described as follows: Tmax in ileum of Sprague-Dawley rat at 10 mg/kg, po bid administered 7 doses over 3.5 days. The class given is ADME, organism-based. In short, it runs like this: as §2
A short description of data set [18]: Tmax in colon of Sprague-Dawley rat at 10 mg/kg, po bid administered 7 doses over 3.5 days. In kind it is ADME, organism-based. In short, it runs like this:
as §2

The nature of data set [19]: Tmax in plasma of Sprague-Dawley rat at 10 mg/kg, po bid administered 7 doses over 3.5 days. The class given is ADME, organism-based. In short, it runs like this: as §2
The subject of another data set is Rattus norvegicus. Kind of data set: Reduction in acetic acid-induced acute visceral afferent neuron sensitization in Sprague-Dawley rat acute colonic hypersensitivity model assessed as decrease in visceromotor response to colorectal distension by measuring number of abdominal contractions at 10 mg/kg, po bid administered for 3.5 days followed by acetic acid induction for 60 mins administered 5 mins post last compound dose and measured for 10 mins. The class given is functional, organism-based. In short, it runs like this: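 Acetic acid enema at low concentration gave a transient, noninflammatory sensitization of colonic afferents. Colorectal distension then evoked a visceromotor response, scored visually as abdominal contractions. Rats (n = 7 per group) were dosed orally at 10 mg/kg twice daily for 3.5 days and compared with acetic acid/vehicle controls. Analysis used repeated-measure two-way ANOVA with Bonferroni post-test.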

Converted amounts (≈) assume the structure as drawn. The source made the active and inactive calls. No cut-off for these calls is given here.

As to `COc1cc(-c2ccc(N)c(F)c2)c[nH]c1=O`, in the data set on Salmonella typhimurium, the Activity result is “Toxic”.

Turning to `CC(C)(c1cc(N)no1)C(F)(F)F`, in the data set on Salmonella typhimurium, the Activity result is recorded as “Non-Toxic”.

For the compound `CCN1CCN(Cc2ccc(N)cc2C(F)(F)F)CC1`, the Activity entry with Salmonella typhimurium is “Toxic”.

`CCOc1cc(-c2ccc(N)cc2)c[nH]c1=O`: the Activity entry in the data set on Salmonella typhimurium is “Toxic”.

Compound `CCN1CCN(Cc2ccc(NC(=O)Nc3ccc(-c4ccnc(NC)c4)cc3)cc2C(F)(F)F)CC1` came in with an IC50 in data set [1] of more than 1000 nM.

As for `CCOc1cc(-c2ccc(N)c(F)c2)c[nH]c1=O`, in the data set with Salmonella typhimurium, the Activity result is “Toxic”.

On to `CCOc1cc(=O)[nH]cc1-c1ccc(CC(=O)Nc2cc(C(C)(C)C(F)(F)F)on2)c(F)c1` [GSK-3179106], for which the Activity result with Salmonella typhimurium was “Non-Toxic”. Besides, the Kd in [2] came to 20 nM; in data set [3], 40 nM; in [4], 90 nM. The same compound gave a solubility (kinetic) in [5] of 21 µM (≈ 9.82 µg/mL). The same compound had a solubility at 4 h in data set [6] of 0.4 µg/mL (≈ 0.856 µM). This compound also displayed an AUC in [7] of 102 ng·h/mL. The Cmax in data set [8] worked out at 288000 ng/mL; in [9] it was 15700 ng/mL; in data set [10] it was 12800 ng/mL; in [11] it was 5520 ng/mL; in data set [12], 3360 ng/mL; in [13], 40 ng/mL. The Tmax in [14] was 7 h; in [15] it was 0 h; in [16], 1 h; in data set [17], 2 h; in data set [18], 7 h; in [19], 4 h. The outcome in the data set on Rattus norvegicus was Active.

The values are drawn from ChEMBL document CHEMBL4196113, “Discovery of a First-in-Class Gut-Restricted RET Kinase Inhibitor as a Clinical Candidate for the Treatment of IBS” (ACS Med Chem Lett, 2018).
